The values below come from ChEMBL document CHEMBL1153241, “2,3,5-Trisubstituted pyridines as selective AKT inhibitors-Part I: Substitution at 2-position of the core pyridine for ROCK1 selectivity” (Bioorg Med Chem Lett, 2010).

Assay [1] addresses T1, RAC-alpha serine/threonine-protein kinase (Homo sapiens, UniProt P31749). Kind of assay: Inhibition of full length AKT1.
The target of assay [2] is Rho-associated protein kinase 1 (Homo sapiens, UniProt Q13464). Kind of assay: Inhibition of ROCK1.
A short description of assay [3]: Selectivity ratio of IC50 for ROCK1 to IC50 for AKT1.
The target of assay [4] is T1, RAC-alpha serine/threonine-protein kinase. Kind of assay: Inhibition of truncated AKT1. Put shortly:
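AKT1 construct truncated to lack the PH domain. IC50 measured with ATP at or below its Km. At least two determinations (n ≥ 2).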

Assay [5] shares this target. Kind of assay: Inhibition of AKT1 in human BT474 cells assessed as phosphorylation of GSK3. It is filed as cell-based, BT-474.

T1 sequence (P31749 whole entry): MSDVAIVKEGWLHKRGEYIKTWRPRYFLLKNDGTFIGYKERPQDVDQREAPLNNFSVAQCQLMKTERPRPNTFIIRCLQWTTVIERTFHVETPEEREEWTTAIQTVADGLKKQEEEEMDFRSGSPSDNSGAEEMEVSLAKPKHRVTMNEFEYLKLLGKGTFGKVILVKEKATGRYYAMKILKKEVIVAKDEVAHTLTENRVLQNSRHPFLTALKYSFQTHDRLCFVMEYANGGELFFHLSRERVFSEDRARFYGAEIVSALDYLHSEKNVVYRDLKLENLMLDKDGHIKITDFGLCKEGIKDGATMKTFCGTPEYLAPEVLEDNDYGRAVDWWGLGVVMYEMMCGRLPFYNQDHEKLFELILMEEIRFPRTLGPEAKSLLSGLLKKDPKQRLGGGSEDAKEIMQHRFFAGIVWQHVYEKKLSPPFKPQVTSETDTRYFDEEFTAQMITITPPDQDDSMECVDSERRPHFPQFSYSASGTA
Chain of Rho-associated protein kinase 1 (Q13464 whole entry): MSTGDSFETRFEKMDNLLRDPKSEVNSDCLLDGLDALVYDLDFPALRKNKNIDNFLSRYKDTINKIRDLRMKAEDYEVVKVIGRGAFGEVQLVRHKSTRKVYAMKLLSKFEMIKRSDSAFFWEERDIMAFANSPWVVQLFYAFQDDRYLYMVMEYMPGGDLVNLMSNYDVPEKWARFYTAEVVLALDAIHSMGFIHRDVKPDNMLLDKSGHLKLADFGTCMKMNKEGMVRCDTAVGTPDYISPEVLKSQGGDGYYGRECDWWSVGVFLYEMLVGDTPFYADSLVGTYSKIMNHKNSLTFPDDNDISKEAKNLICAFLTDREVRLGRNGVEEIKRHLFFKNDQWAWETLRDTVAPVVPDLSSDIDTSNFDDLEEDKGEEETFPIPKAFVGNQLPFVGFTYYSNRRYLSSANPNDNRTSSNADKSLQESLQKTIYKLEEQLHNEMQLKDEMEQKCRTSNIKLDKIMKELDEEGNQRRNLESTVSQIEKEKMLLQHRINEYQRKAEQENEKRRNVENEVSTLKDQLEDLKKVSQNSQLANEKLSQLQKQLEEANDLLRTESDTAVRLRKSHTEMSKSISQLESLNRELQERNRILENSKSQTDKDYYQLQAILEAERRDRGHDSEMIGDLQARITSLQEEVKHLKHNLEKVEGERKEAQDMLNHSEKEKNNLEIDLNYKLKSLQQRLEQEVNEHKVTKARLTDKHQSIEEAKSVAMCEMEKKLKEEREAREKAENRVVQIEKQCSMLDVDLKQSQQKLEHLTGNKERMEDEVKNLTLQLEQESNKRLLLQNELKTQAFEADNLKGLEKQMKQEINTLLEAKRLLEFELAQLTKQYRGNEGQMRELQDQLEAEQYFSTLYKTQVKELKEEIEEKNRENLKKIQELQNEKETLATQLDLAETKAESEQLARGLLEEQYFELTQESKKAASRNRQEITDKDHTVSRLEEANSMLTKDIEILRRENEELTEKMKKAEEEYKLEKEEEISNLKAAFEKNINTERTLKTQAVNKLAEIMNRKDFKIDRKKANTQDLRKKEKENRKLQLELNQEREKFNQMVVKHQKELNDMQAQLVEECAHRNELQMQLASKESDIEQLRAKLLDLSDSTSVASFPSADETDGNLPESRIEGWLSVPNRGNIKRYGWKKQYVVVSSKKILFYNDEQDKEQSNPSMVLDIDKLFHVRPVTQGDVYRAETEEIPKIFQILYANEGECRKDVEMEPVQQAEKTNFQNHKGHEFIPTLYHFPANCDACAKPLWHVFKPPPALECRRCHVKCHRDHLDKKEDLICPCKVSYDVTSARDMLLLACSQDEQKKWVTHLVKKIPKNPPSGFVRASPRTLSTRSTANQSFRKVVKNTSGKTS

Regarding `Cc1n[nH]c2ccc(-c3cc(OC[C@@H](N)Cc4ccccc4)cnc3-c3cc(Cl)ccc3O)cc12`, the figures for the IC50 in assay [1] and in assay [2] were 0.003 µM and 7.6 µM, respectively. The Ratio IC50 in assay [3] is above 2000.
With `Cc1n[nH]c2ccc(-c3cc(OC[C@@H](N)Cc4ccccc4)cnc3-c3ccc[nH]3)cc12`, the IC50 in assay [1] is 0.015 µM; in assay [2] it was above 10 µM.
The matching figures for `Cc1n[nH]c2ccc(-c3cc(OC[C@@H](N)Cc4ccccc4)cnc3-c3ccoc3)cc12`: 0.01 µM and 5.2 µM.
Turning to `Cc1n[nH]c2ccc(-c3cc(OC[C@@H](N)Cc4ccccc4)cnc3C#CC(C)(C)O)cc12`, the IC50 in assay [4] is 10.5 µM; in assay [2], above 10 µM.
For `Cc1n[nH]c2ccc(-c3cc(OC[C@@H](N)Cc4c[nH]c5c(F)cccc45)cnc3-c3ccoc3)cc12`, the IC50 came to 0.001 µM in assay [1] and 0.26 µM in assay [5].
In the same order, the values of `Cc1occc1-c1ncc(OC[C@@H](N)Cc2c[nH]c3ccccc23)cc1-c1ccc2[nH]nc(C)c2c1` are 0.0008 µM and 0.084 µM.
Turning to `Cc1n[nH]c2ccc(-c3cc(OC[C@@H](N)Cc4ccccc4)cnc3-c3cccs3)cc12`, the IC50 in assay [1] was found to be 0.079 µM; in assay [2] it was 2.5 µM.
In the same order, the values of `Cc1n[nH]c2ccc(-c3cc(OC[C@@H](N)Cc4ccccc4)cnc3C#CCCO)cc12` are 0.72 µM and above 10 µM.
Turning to `Cc1n[nH]c2ccc(-c3cc(OC[C@@H](N)Cc4c[nH]c5ncccc45)cnc3-c3ccoc3)cc12`, the figures for the IC50 in assay [1] and in assay [5] were 0.008 µM and 0.93 µM, respectively.
With `Cc1n[nH]c2ccc(-c3cc(OC[C@@H](N)Cc4ccccc4)cnc3-c3ccccc3O)cc12`, the IC50 in assay [1] is 0.015 µM; in assay [2], 9.5 µM.
`Cc1n[nH]c2ccc(-c3cc(OC[C@@H](N)Cc4ccccc4)cnc3-c3ccco3)cc12`: the IC50 in assay [4] is 0.79 µM; in assay [2], 1.29 µM.
Regarding `Cc1n[nH]c2ccc(-c3cc(OC[C@@H](N)Cc4ccccc4)cnc3-c3ccc(O)cc3)cc12`, the IC50 in assay [1] came to 0.5 µM; in assay [2] it was 1.4 µM.
Turning to `Cc1n[nH]c2ccc(-c3cc(OC[C@@H](N)Cc4ccccc4)cnc3-c3ccsc3)cc12`, the results for the IC50 in assay [1] and in assay [2] were 0.05 µM and 6 µM, respectively.
In the case of `Cc1n[nH]c2ccc(-c3cc(OC[C@@H](N)Cc4c[nH]c5ccncc45)cnc3-c3ccoc3)cc12`, the 50% inhibitory concentration (IC50) was 0.013 µM in assay [1] and 6.8 µM in assay [5].
`Cc1n[nH]c2ccc(-c3cc(OC[C@@H](N)Cc4ccccc4)cnc3-c3cc(F)ccc3O)cc12`: the IC50 in assay [4] is 0.01 µM; in assay [2], 9.8 µM.
On to `Cc1n[nH]c2ccc(-c3cc(OC[C@@H](N)Cc4c[nH]c5cccnc45)cnc3-c3ccoc3)cc12`, for which the IC50 in assay [1] stood at 0.01 µM; in assay [5], 4.3 µM.
Turning to `Cc1n[nH]c2ccc(-c3cc(OC[C@@H](N)Cc4ccccc4)cnc3-c3cc(F)cc(F)c3O)cc12`, the IC50 was 0.063 µM in assay [1] and above 10 µM in assay [2].
For `COc1ccccc1-c1ncc(OC[C@@H](N)Cc2ccccc2)cc1-c1ccc2[nH]nc(C)c2c1`, the IC50 is 0.1 µM in assay [1] and above 10 µM in assay [2].
Regarding `Cc1n[nH]c2ccc(-c3cc(OC[C@@H](N)Cc4c[nH]c5ccccc45)cnc3-c3ccoc3)cc12`, in assay [5], the IC50 is 0.5 µM.
Turning to `Cc1n[nH]c2ccc(-c3cc(OC[C@@H](N)Cc4ccccc4)cnc3-c3ccccc3)cc12`, the IC50 in assay [1] is 0.05 µM; in assay [2] it was above 10 µM. In addition, the Ratio IC50 in assay [3] was above 200.
`Cc1n[nH]c2ccc(-c3cc(OC[C@@H](N)Cc4ccccc4)cnc3-c3cccc(O)c3)cc12`: the IC50 was 0.079 µM in assay [1] and above 10 µM in assay [2].
Turning to `Cc1n[nH]c2ccc(-c3cc(OC[C@@H](N)Cc4c[nH]c5ccc(F)cc45)cnc3-c3ccoc3)cc12`, the IC50 in assay [1] worked out at 0.001 µM; in assay [5], 0.36 µM.
The matching figures for `Cc1n[nH]c2ccc(-c3cc(OC[C@@H](N)Cc4c[nH]c5cc(F)ccc45)cnc3-c3ccoc3)cc12`: 0.0008 µM and 0.22 µM.
